ChEMBL document CHEMBL1144324, “2,3-Dimethoxy-5-methyl-1,4-benzoquinones and 2-methyl-1,4-naphthoquinones: glycation inhibitors with lipid peroxidation activity” (Bioorg Med Chem Lett, 2005)

Legend:
Assay type in all cases: functional, organism-based; call rule not given here
Rattus norvegicus [1] = species on record: Rattus norvegicus; experiment: Inhibitory concentration against lipid peroxidation in rat
Method in brief: (§1)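 TBARS assay in rat brain homogenate (5 mg protein/mL). Compound was preincubated with homogenate 20 min at 37 °C with shaking, then peroxidation was started with 0.02 mM FeCl2 and 0.25 mM ascorbic acid for 30 min at 37 °C. The reaction was stopped with perchloric acid and centrifuged. Supernatant was reacted with 0.5% TBA at 80 °C for 1 h and A532 read against a 1,1,3,3-tetraethoxypropane standard.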

Bos taurus [2] = species on record: Bos taurus; experiment: Inhibitory concentration against bovine serum albumin glycation was determined
Rattus norvegicus [3] = species on record: Rattus norvegicus; experiment: Inhibitory concentration for lipid peroxidation in rat; method in brief: as §1
Bos taurus [4] = species on record: Bos taurus; experiment: Inhibitory concentration against bovine serum albumin glycation; Not active from 3.80 nM to 1.00 mM

Compound	IC50 (Rattus norvegicus [1]) [µM]	IC50 (Bos taurus [2]) [µM]	IC50 (Rattus norvegicus [3]) [µM]	IC50 (Bos taurus [4])
CC1=C(Br)C(=O)c2ccccc2C1=O	1.1	144	–	–
COC1=C(OC)C(=O)C(C(=O)NCCc2ccccc2)=C(C)C1=O	–	–	29.2	–
COC1=C(OC)C(=O)C(c2ccccc2)=C(C)C1=O	39.4	218	–	–
CC1=C(Cl)C(=O)c2ccccc2C1=O	1.41	199	–	–
Cc1c(C)c2c(c(C)c1O)CC[C@@](C)(CCC[C@H](C)CCC[C@H](C)CCCC(C)C)O2 [ALPHA-TOCOPHEROL]	–	–	–	Not Active
CC1=CC(=O)c2ccccc2C1=O [MENADIONE]	12.2	–	–	–
